Results on seven compounds are retold here after ChEMBL document CHEMBL2331482, “Synthesis of some new 2-(3-pyridyl)-4,5-disubstituted thiazoles as potent antimicrobial agents” (2013).

What all share (assay type): functional
Test [1] relates to Bacillus subtilis. The test can be described thus: Antibacterial activity against Bacillus subtilis RCMB 010063 assessed as growth inhibition after 24 hrs by twofold serial dilution method. To be noted: RCMB 010063, 24 h. In a few lines:
(§1)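 Broth microdilution in Müller–Hinton broth, 96-well plates. Only compounds giving disc-diffusion zones >10 mm were tested. DMF stocks (1000 µg/mL) were diluted twofold to a final 500–0.007 µg/mL, with about 10^6 CFU/mL bacteria. Sealed plates ran 24 h at 37 °C in a humid chamber. MIC was the lowest concentration with no visible turbidity. DMF and uninoculated-medium controls were included.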

For test [2], the system named is Neisseria gonorrhoeae. Put plainly: Antibacterial activity against Neisseria gonorrhoeae RCMB 010076 assessed as growth inhibition after 24 hrs by twofold serial dilution method. In a few lines: as §1
In test [3] the test system is Candida albicans. The test can be described thus: Antifungal activity against Candida albicans RCMB 05035 assessed as growth inhibition after 48 hrs by twofold serial dilution method. In a few lines: (§2)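 Fungi were tested by microdilution in Sabouraud liquid medium. Only compounds with disc-diffusion zones >10 mm went on to this test. DMF stocks (1000 µg/mL) were serially diluted twofold to 500–0.007 µg/mL. Sealed plates were held 48 h at 25 °C in a humid chamber. MIC was the lowest concentration without visible turbidity. DMF and uninoculated-medium controls ran in parallel.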

The subject of test [4] is Geotrichum candidum. The test can be described thus: Antifungal activity against Geotricum candidum RCMB 05096 assessed as growth inhibition after 48 hrs by twofold serial dilution method. The settings on record: RCMB 05096, 48 h. In a few lines: as §2
Test [5] relates to Klebsiella pneumoniae. The test can be described thus: Antibacterial activity against Klebsiella pneumoniae RCMB 010093 assessed as growth inhibition after 24 hrs by twofold serial dilution method. In a few lines: as §1
Test [6] has as its system Pseudomonas aeruginosa. Put plainly: Antibacterial activity against Pseudomonas aeruginosa RCMB 010043 assessed as growth inhibition after 24 hrs by twofold serial dilution method. In a few lines:
as §1

Test [7] deals with Streptococcus pyogenes. Put plainly: Antibacterial activity against Streptococcus pyogenes RCMB 010015 assessed as growth inhibition after 24 hrs by twofold serial dilution method. In a few lines: as §1
The test system of test [8] is Shigella flexneri. Put plainly: Antibacterial activity against Shigella flexneri RCMB 0100542 assessed as growth inhibition after 24 hrs by twofold serial dilution method. In a few lines:
as §1

In test [9] the test system is Proteus vulgaris. Put plainly: Antibacterial activity against Proteus vulgaris RCMB 010085 assessed as growth inhibition after 24 hrs by twofold serial dilution method. In a few lines:
as §1

Test [10] relates to Enterococcus faecalis. The test can be described thus: Antibacterial activity against Enterococcus faecalis RCMB 010068 assessed as growth inhibition after 24 hrs by twofold serial dilution method. In a few lines:
as §1

For test [11], the system named is Aspergillus fumigatus. Put plainly: Antifungal activity against Aspergillus fumigatus RCMB 02564 assessed as growth inhibition after 48 hrs by twofold serial dilution method. To be noted: RCMB 02564, 48 h. In a few lines:
as §2

Test [12] has as its system Talaromyces marneffei. The test can be described thus: Antifungal activity against Penicillium marneffei RCMB 01267 assessed as growth inhibition after 48 hrs by twofold serial dilution method. In a few lines: as §2
Test [13] relates to Aspergillus clavatus. Put plainly: Antifungal activity against Aspergillus clavatus RCMB 02593 assessed as growth inhibition after 48 hrs by twofold serial dilution method. To be noted: RCMB 02593, 48 h. In a few lines:
as §2

The test system of test [14] is Staphylococcus aureus. The test can be described thus: Antibacterial activity against Staphylococcus aureus RCMB 010027 assessed as growth inhibition after 24 hrs by twofold serial dilution method. To be noted: RCMB 010027, 24 h. In a few lines:
as §1

For test [15], the system named is Staphylococcus epidermidis. The test can be described thus: Antibacterial activity against Staphylococcus epidermidis RCMB 010024 assessed as growth inhibition after 24 hrs by twofold serial dilution method. To be noted: RCMB 010024, 24 h. In a few lines: as §1

Converted amounts (≈) assume the structure as drawn. The source made the active and inactive calls. The calls are words filed in the database; no cut-off is given here.

Turning to `Cc1nc(-c2cccnc2)sc1C1=NNC(c2ccc(F)cc2F)C1` (stereo not given), the MIC in test [1] turned out to be 62.5 µg/mL (≈ 175 µM); in [4], 125 µg/mL (≈ 351 µM); in [10] (RCMB 010068, 24 h) it was 125 µg/mL (≈ 351 µM); in test [11], 125 µg/mL (≈ 351 µM); in test [12] (RCMB 01267, 48 h), 250 µg/mL (≈ 701 µM); in test [13] it was 125 µg/mL (≈ 351 µM). The MIC in test [14] and in test [15] was 125 µg/mL (≈ 351 µM) throughout. The MIC result in [2], in [3], in [5], in [6], in test [7] and in [8] was “inactive” each time. Also, the MIC entry in test [9] was “inactive”.
Take `Cc1nc(-c2cccnc2)sc1C(=O)/C=C/c1ccccc1[N+](=O)[O-]`: the MIC came out at 0.97 µg/mL (≈ 2.76 µM) in [1]; 125 µg/mL (≈ 356 µM) in test [2] (RCMB 010076, 24 h); 31.2 µg/mL (≈ 88.9 µM) in test [3] (RCMB 05035, 48 h); 7.81 µg/mL (≈ 22.2 µM) in [4]; 0.97 µg/mL (≈ 2.76 µM) in test [5] (RCMB 010093, 24 h); 125 µg/mL (≈ 356 µM) in test [6] (RCMB 010043, 24 h). The MIC amounted to 62.5 µg/mL (≈ 178 µM) in test [7] (RCMB 010015, 24 h); 7.81 µg/mL (≈ 22.2 µM) in test [8] (RCMB 0100542, 24 h); 7.81 µg/mL (≈ 22.2 µM) in test [9] (RCMB 010085, 24 h); 62.5 µg/mL (≈ 178 µM) in [10] (RCMB 010068, 24 h); 7.81 µg/mL (≈ 22.2 µM) in test [11]; 15.8 µg/mL (≈ 45.1 µM) in test [12] (RCMB 01267, 48 h). For the same compound, the figures for the MIC in test [13], in [14] and in test [15] were 31.2 µg/mL (≈ 88.9 µM), 3.9 µg/mL (≈ 11.1 µM) and 0.97 µg/mL (≈ 2.76 µM), respectively.
As to `CC1(C)S[C@@H]2[C@H](NC(=O)[C@H](N)c3ccccc3)C(=O)N2[C@H]1C(=O)O` [AMPICILLIN], the MIC in [1] is 0.007 µg/mL (≈ 0.02 µM); in [7] (RCMB 010015, 24 h) it was 0.24 µg/mL (≈ 0.687 µM); in test [10] (RCMB 010068, 24 h) it was 1.95 µg/mL (≈ 5.58 µM); in test [14], 0.06 µg/mL (≈ 0.172 µM); in test [15], 0.48 µg/mL (≈ 1.37 µM).
For the compound `Cc1nc(-c2cccnc2)sc1C(=O)/C=C/c1ccc(F)cc1F`, the MIC in [1] is 15.6 µg/mL (≈ 45.7 µM); in test [3] (RCMB 05035, 48 h), 500 µg/mL (≈ 1460 µM); in test [4], 62.5 µg/mL (≈ 183 µM); in [5] (RCMB 010093, 24 h) it was 31.2 µg/mL (≈ 91.3 µM); in test [9] (RCMB 010085, 24 h), 62.5 µg/mL (≈ 183 µM); in [10] (RCMB 010068, 24 h), 250 µg/mL (≈ 730 µM). For the same compound, the MIC in [11] stood at 62.5 µg/mL (≈ 183 µM); in test [12] (RCMB 01267, 48 h), 62.5 µg/mL (≈ 183 µM); in [13], 125 µg/mL (≈ 365 µM); in test [14], 31.2 µg/mL (≈ 91.3 µM); in test [15], 31.2 µg/mL (≈ 91.3 µM). Further, the MIC result in test [2], in test [6], in test [7] and in test [8] was “inactive” throughout.
As for `Cc1nc(-c2cccnc2)sc1C(=O)/C=C/c1ccccc1`, the MIC in [1] came to 31.2 µg/mL (≈ 102 µM); in test [3] (RCMB 05035, 48 h), 500 µg/mL (≈ 1630 µM); in test [4], 62.5 µg/mL (≈ 204 µM); in test [5] (RCMB 010093, 24 h), 62.5 µg/mL (≈ 204 µM); in [8] (RCMB 0100542, 24 h), 125 µg/mL (≈ 408 µM); in test [9] (RCMB 010085, 24 h), 62.5 µg/mL (≈ 204 µM). Also, the minimal inhibitory concentration (MIC) in [10] (RCMB 010068, 24 h) was 500 µg/mL (≈ 1630 µM); in [11] it was 125 µg/mL (≈ 408 µM); in test [12] (RCMB 01267, 48 h), 125 µg/mL (≈ 408 µM); in [13], 125 µg/mL (≈ 408 µM); in [14], 62.5 µg/mL (≈ 204 µM); in test [15], 31.2 µg/mL (≈ 102 µM). Further, the MIC result in [2], in [6] and in [7] was “inactive” throughout.
On to `COc1ccc(/C=C/C(=O)c2sc(-c3cccnc3)nc2C)cc1`, for which the MIC in test [1] came to 1.95 µg/mL (≈ 5.8 µM); in [2] (RCMB 010076, 24 h), 125 µg/mL (≈ 372 µM); in test [3] (RCMB 05035, 48 h), 62.5 µg/mL (≈ 186 µM); in test [4] it was 7.81 µg/mL (≈ 23.2 µM); in test [5] (RCMB 010093, 24 h) it was 3.9 µg/mL (≈ 11.6 µM); in [6] (RCMB 010043, 24 h), 250 µg/mL (≈ 743 µM). For the same compound, the minimum inhibitory concentration (MIC) was 31.2 µg/mL (≈ 92.9 µM) in test [7] (RCMB 010015, 24 h); 7.81 µg/mL (≈ 23.2 µM) in [8] (RCMB 0100542, 24 h); 7.81 µg/mL (≈ 23.2 µM) in test [9] (RCMB 010085, 24 h); 62.5 µg/mL (≈ 186 µM) in test [10] (RCMB 010068, 24 h); 15.6 µg/mL (≈ 46.5 µM) in test [11]; 7.81 µg/mL (≈ 23.2 µM) in test [12] (RCMB 01267, 48 h). The MIC in test [13] was 31.2 µg/mL (≈ 92.9 µM); in [14], 3.9 µg/mL (≈ 11.6 µM); in test [15], 3.9 µg/mL (≈ 11.6 µM).
Regarding `CC(=O)Nc1ccc(-c2csc(-c3cccnc3)n2)cc1`, the MIC was determined as 0.97 µg/mL (≈ 3.28 µM) in test [1]; 7.81 µg/mL (≈ 26.4 µM) in test [4]; 7.81 µg/mL (≈ 26.4 µM) in test [11]; 15.6 µg/mL (≈ 52.9 µM) in test [13]; 3.9 µg/mL (≈ 13.2 µM) in test [14]; 1.95 µg/mL (≈ 6.6 µM) in test [15]. Besides, the MIC entry in test [2], in test [3], in test [5], in test [6], in [7] and in test [8] was “inactive” throughout. Further, the MIC entry in test [9], in test [10] and in test [12] was “inactive” throughout.
